Measurements reported in paper PMC9049778 (RSC Advances, 2020).

Assays:
PIM-1 kinase = conditions: read-out: IC50 against PIM-1 kinase enzyme; cited from earlier work
[1] = test system: lung adenocarcinoma H1650; test: MTT assay, H1650; type: cell-based; conditions: Homo sapiens, NCI-H1650, 24 h, read-out: IC50 ± S.D. H1650
Summary of the method: (§1)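 Cell lines from ATCC were seeded at 10^4 cells per well in 100 μL medium. They were exposed to the test compound for 24 h at 37 °C under 5% CO2. Then 10 μL MTT (5.0 mg mL−1) was added for 4 h at 37 °C. Cells were lysed in isopropanol/conc. HCl/Triton X100 for 10 min at room temperature with shaking. Formazan was read at 570 nm, in triplicate.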

[2] = test system: human promyelocytic leukemia HL-60; test: MTT assay, HL-60; type: cell-based; conditions: read-out: IC50 ± S.D. HL-60, 24 h, mean of 3 independent experiments
Summary of the method: as §1

[3] = test system: human colon adenocarcinoma HT-29; test: MTT assay, HT-29; type: cell-based; conditions: read-out: IC50 ± S.D. HT-29, 24 h, mean of 3 independent experiments
Summary of the method: as §1

PIM-1 = PIM-1 (Homo sapiens, UniProt P11309); test: PIM-1 kinase assay; type: biochemical
Chain of PIM-1 (P11309 whole entry): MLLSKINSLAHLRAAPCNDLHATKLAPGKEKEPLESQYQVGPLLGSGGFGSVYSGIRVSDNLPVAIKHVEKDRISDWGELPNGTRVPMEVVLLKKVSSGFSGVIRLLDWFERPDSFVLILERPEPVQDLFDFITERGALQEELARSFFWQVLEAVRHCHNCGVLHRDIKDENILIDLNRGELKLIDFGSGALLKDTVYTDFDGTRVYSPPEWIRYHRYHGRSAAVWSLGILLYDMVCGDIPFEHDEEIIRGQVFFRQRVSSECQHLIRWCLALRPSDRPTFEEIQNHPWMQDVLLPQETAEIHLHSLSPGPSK

PIM-2 = PIM-2 (Homo sapiens, UniProt Q9P1W9); test: PIM-2 kinase assay; type: biochemical
Chain of PIM-2 (Q9P1W9 whole entry): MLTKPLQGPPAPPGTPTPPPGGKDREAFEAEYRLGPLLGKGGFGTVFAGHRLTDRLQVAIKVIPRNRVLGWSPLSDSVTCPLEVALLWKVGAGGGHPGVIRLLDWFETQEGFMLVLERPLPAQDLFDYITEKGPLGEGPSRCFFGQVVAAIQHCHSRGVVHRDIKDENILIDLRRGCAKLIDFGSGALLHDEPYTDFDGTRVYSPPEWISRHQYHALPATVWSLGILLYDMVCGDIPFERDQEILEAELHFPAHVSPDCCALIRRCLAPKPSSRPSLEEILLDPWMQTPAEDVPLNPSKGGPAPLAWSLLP
Summary of the method: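 Luminescent ADP-Glo readout of ADP formed. Enzyme, substrate, ATP and inhibitor were diluted in kinase buffer, with 5% DMSO as vehicle. The kinase reaction ran 60 min at room temperature. ADP-Glo Reagent was then added for 40 min, followed by Kinase Detection Reagent for 30 min, both at room temperature, before luminescence was recorded.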

PIM-3 = PIM-3 (Homo sapiens, UniProt Q86V86); test: PIM-3 kinase assay; type: biochemical
Summary of the method: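 Radiometric filter assay. Active PIM-3 was mixed with substrate (1 mg mL−1 stock) and started with [33P]-ATP cocktail (250 μM ATP stock), then held 15 min at 30 °C. Aliquots were spotted onto P81 phosphocellulose, washed three times for about 10 min each in 1% phosphoric acid, and scintillation-counted. A no-substrate blank was subtracted. Kinase specific activity came from corrected cpm, ATP specific activity, time and enzyme amount.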

Nc1nccc(-c2c[nH]c3ccc(Br)cc23)n1 [Meridianin C, 4-(5-bromo-1H-indol-3-yl)pyrimidin-2-amine]
IC50 (PIM-1 kinase): 1440 nM

COc1ccc(/C=C/C(=O)/C=C2/C(=O)Nc3cc(Br)ccc32)cc1 [Compound 5, (E)-6-bromo-3-((E)-4-(4-methoxyphenyl)-2-oxobut-3-enylidene)indolin-2 one]
IC50 [1]: > 100000 nM
IC50 [2]: 1400 nM
IC50 [3]: 1700 nM

COc1ccc(/C=C/C(/C=C2/C(=O)Nc3cc(Br)ccc32)=N\O)cc1 [Compound 6, (E)-6-bromo-3-((2E,3E)-2-(hydroxyimino)-4-(4-methoxyphenyl)but-3-enylidene)indolin-2-one]
IC50 (PIM-1): 470 ± 13 nM
IC50 (PIM-2): 220 ± 10 nM
IC50 (PIM-3): 360 ± 12 nM
IC50 [1]: > 100000 nM

COc1ccc(/C=C/C(=O)CC2(O)C(=O)Nc3cc(Br)ccc32)cc1 (centres unmarked) [Compound 4, (E)-6-bromo-3-hydroxy-3-(4-(4-methoxyphenyl)-2-oxobut-3-enyl) indolin-2-one]
IC50 [1]: > 100000 nM

O=c1c(O)c(-c2ccc(O)c(O)c2)oc2cc(O)cc(O)c12 [Querecitin, quercetin, reference compound]
IC50 (PIM-2): 640 ± 10 nM
IC50 (PIM-3): 830 ± 13 nM
